# From ChEMBL document CHEMBL2401724, “Synthesis and structure--activity relationships of N²-alkylated quaternary β-carbolines as novel antitumor agents” (Eur J Med Chem, 2013)
# Legend:
# SK-OV-3 = assay: Cytotoxicity against human SKOV3 cells by MTT assay; format: functional, cell-based
# Procedure, shortened: (§1)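 Cell lines were cultured in 96-well microtitre plates at 37 °C in humidified 5% CO₂. Compounds were dissolved in DMSO, at ≤2% (v/v) final in the growth medium. Viability was read by MTT staining, expressed relative to untreated cells.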
# CWR22R = assay: Cytotoxicity against human 22Rv1 cells by MTT assay; format: functional, cell-based; procedure, shortened: as §1
# MCF7 = assay: Cytotoxicity against human MCF7 cells by MTT assay; format: functional, cell-based; procedure, shortened: as §1
# [1] = Cytotoxicity against mouse LLC cells by MTT assay; format: functional, cell-based; conditions: Lewis lung carcinoma; procedure, shortened: as §1
# A-375 = assay: Cytotoxicity against human A375 cells by MTT assay; format: functional, cell-based; procedure, shortened: as §1
# [2] = Cytotoxicity against human ECA109 cells by MTT assay; format: functional, cell-based; conditions: ECa-109; procedure, shortened: as §1
# [3] = Acute toxicity in ip dosed C57BL/6 mouse after 14 days; format: organism-based; conditions: in vivo
# Procedure, shortened: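 C57BL/6 mice (9–12 weeks, 18–22 g), single i.p. dose; watched continuously for 2 h, intermittently over 24 h, then occasionally to day 14 for behaviour, deaths and delayed effects. Survivors killed at day 14; heart, liver, kidneys inspected macroscopically, early deaths also examined. LD50 derived graphically.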
# HT-29 = assay: Cytotoxicity against human HT-29 cells by MTT assay; format: functional, cell-based; procedure, shortened: as §1
# HepG2 = assay: Cytotoxicity against human HepG2 cells by MTT assay; format: functional, cell-based; procedure, shortened: as §1
# [4] = Antitumor activity against mouse Sarcoma 180 cells allografted in mouse assessed as tumor growth inhibition at 6 mg/kg, ip qd administered for 7 days measured after 21 days relative to control; format: functional; conditions: Sarcoma-180, ip, route intraperitoneal, read-out: TGI
# Procedure, shortened: (§2)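 Tumour cells (S180 sarcoma or Lewis lung) were first grown in mice for 7 days, then harvested. Viable cells (2 × 10⁶/mouse) were injected s.c. into the armpit. Groups of 10 female mice received the compound i.p. once daily for 7 consecutive days, starting 24 h after inoculation. Cyclophosphamide 30 mg/kg served as positive control and vehicle as negative control. Body weights were taken every 3 days. Mice were killed on day 21 post-inoculation, and tumours were excised and weighed to calculate the inhibition rate versus control.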
# BGC-823 = assay: Cytotoxicity against human BGC823 cells by MTT assay; format: functional, cell-based; procedure, shortened: as §1
# 769-P = assay: Cytotoxicity against human 769-P cells by MTT assay; format: functional, cell-based; procedure, shortened: as §1
# [5] = system: Lewis lung carcinoma cell line; assay: Antitumor activity against mouse LLC cells allografted in mouse assessed as tumor growth inhibition at 0.5 mg/kg, ip qd administered for 7 days measured after 21 days relative to control; format: functional; conditions: route intraperitoneal, read-out: TGI; procedure, shortened: as §2
# [6] = Antitumor activity against mouse Sarcoma 180 cells allografted in mouse assessed as tumor growth inhibition at 0.5 mg/kg, ip qd administered for 7 days measured after 21 days relative to control; format: functional; conditions: Sarcoma-180, ip, route intraperitoneal, read-out: TGI; procedure, shortened: as §2
# [7] = system: Lewis lung carcinoma cell line; assay: Antitumor activity against mouse LLC cells allografted in mouse assessed as tumor growth inhibition at 1.25 mg/kg, ip qd administered for 7 days measured after 21 days relative to control; format: functional; conditions: route intraperitoneal, read-out: TGI; procedure, shortened: as §2
# [8] = Antitumor activity against mouse Sarcoma 180 cells allografted in mouse assessed as tumor growth inhibition at 1.25 mg/kg, ip qd administered for 7 days measured after 21 days relative to control; format: functional; conditions: Sarcoma-180, ip, route intraperitoneal, read-out: TGI; procedure, shortened: as §2
# [9] = Antitumor activity against mouse Sarcoma 180 cells allografted in mouse assessed as tumor growth inhibition at 30 mg/kg, ip qd administered for 7 days measured after 21 days relative to control; conditions: Sarcoma-180, ip, read-out: TGI
# [10] = system: Lewis lung carcinoma cell line; assay: Antitumor activity against mouse LLC cells allografted in mouse assessed as tumor growth inhibition at 30 mg/kg, ip qd administered for 7 days measured after 21 days relative to control; conditions: read-out: TGI
Structure (SMILES),IC50 (SK-OV-3),IC50 (CWR22R),IC50 (MCF7),IC50 [1],IC50 (A-375),IC50 [2],LD50 at 336 h [3],IC50 (HT-29),IC50 (HepG2),inhibition in vivo at 6 mg/kg [4],IC50 (BGC-823),IC50 (769-P),inhibition in vivo at 0.5 mg/kg [5],inhibition in vivo at 0.5 mg/kg [6],inhibition in vivo at 1.25 mg/kg [7],inhibition in vivo at 1.25 mg/kg [8],inhibition in vivo at 30 mg/kg [9],inhibition in vivo at 30 mg/kg [10]
Clc1cccc(C[n+]2ccc3c4ccccc4n(CCCc4ccccc4)c3c2)c1.[Br-],13.8 µM,9.7 µM,14.3 µM,6.5 µM,24.6 µM,7.9 µM,30 mg/kg,16.5 µM,19 µM,43.5%,9.8 µM,21.9 µM,–,–,–,–,–,–
O=[N+]([O-])c1ccc(C[n+]2ccc3c4ccccc4n(CCCc4ccccc4)c3c2)cc1,17.4 µM,5.6 µM,24.5 µM,2.2 µM,12.3 µM,7.6 µM,–,12.6 µM,19.9 µM,–,39.7 µM,8.3 µM,–,–,–,–,–,–
c1ccc(CCCn2c3ccccc3c3cc[n+](CCc4ccccc4)cc32)cc1,8.4 µM,4 µM,12.5 µM,< 2 µM,12.2 µM,8.1 µM,–,3.3 µM,14 µM,–,10.4 µM,14 µM,–,–,–,–,–,–
c1ccc(CCCn2c3ccccc3c3cc[n+](CCCc4ccccc4)cc32)cc1,10.8 µM,4.9 µM,3.7 µM,< 2 µM,3.2 µM,5.3 µM,–,3.4 µM,4 µM,–,9.4 µM,3.3 µM,–,–,–,–,–,–
Cc1c2c(cc[n+]1Cc1ccccc1)c1ccccc1n2CCCc1ccccc1.[Br-],7.6 µM,1.8 µM,7 µM,< 2 µM,8.5 µM,6.8 µM,2.5 mg/kg,14.6 µM,5.8 µM,–,6.9 µM,5.3 µM,33.1%,51%,–,–,–,–
c1ccc(CCCn2c3ccccc3c3cc[n+](Cc4ccccc4)c(-c4ccccc4)c32)cc1,< 2 µM,3.7 µM,3.7 µM,< 2 µM,5.9 µM,5.1 µM,–,10.8 µM,4.8 µM,–,< 2 µM,3 µM,–,–,–,–,–,–
COc1ccc(-c2c3c(cc[n+]2Cc2ccccc2)c2ccccc2n3CCCc2ccccc2)cc1.[Br-],5.2 µM,1.8 µM,2.2 µM,< 2 µM,< 2 µM,12.3 µM,6.25 mg/kg,2.4 µM,3.3 µM,–,3.2 µM,< 2 µM,–,–,23.9%,41.4%,–,–
c1ccc(CCCn2c3ccccc3c3cc[n+](Cc4ccccc4)c(-c4ccsc4)c32)cc1,14.6 µM,8.4 µM,29.2 µM,3.1 µM,27.9 µM,27.2 µM,–,31.3 µM,36.7 µM,–,4 µM,14.6 µM,–,–,–,–,–,–
Cn1c2ccccc2c2cc[n+](Cc3ccccc3)cc21,55.2 µM,8.4 µM,> 100 µM,8.4 µM,37.3 µM,95.9 µM,–,59.1 µM,> 100 µM,–,13.2 µM,22.5 µM,–,–,–,–,–,–
CCn1c2ccccc2c2cc[n+](Cc3ccccc3)cc21,27.6 µM,5.6 µM,> 100 µM,5.1 µM,54.3 µM,36.7 µM,–,> 100 µM,> 100 µM,–,> 100 µM,38.5 µM,–,–,–,–,–,–
CC(C)n1c2ccccc2c2cc[n+](Cc3ccccc3)cc21,6.6 µM,3.6 µM,54.8 µM,< 2 µM,24.5 µM,7.6 µM,–,> 100 µM,58.7 µM,–,61.5 µM,30.8 µM,–,–,–,–,–,–
C=CCn1c2ccccc2c2cc[n+](Cc3ccccc3)cc21,12.6 µM,< 2 µM,72.6 µM,4.6 µM,11.3 µM,21.4 µM,–,> 100 µM,67.8 µM,–,> 100 µM,21.9 µM,–,–,–,–,–,–
CCCCn1c2ccccc2c2cc[n+](Cc3ccccc3)cc21,4.7 µM,< 2 µM,34.1 µM,< 2 µM,19.6 µM,8.6 µM,–,83.8 µM,29 µM,–,68.1 µM,19.8 µM,–,–,–,–,–,–
CC(C)Cn1c2ccccc2c2cc[n+](Cc3ccccc3)cc21,27.7 µM,9.6 µM,39.2 µM,8 µM,28.4 µM,35.7 µM,–,87.7 µM,36.6 µM,–,60.7 µM,11.6 µM,–,–,–,–,–,–
CCCCCCn1c2ccccc2c2cc[n+](Cc3ccccc3)cc21,7.3 µM,< 2 µM,11.1 µM,< 2 µM,6.8 µM,13.9 µM,–,16 µM,13.9 µM,–,5.2 µM,2.7 µM,–,–,–,–,–,–
CCCCCCCCn1c2ccccc2c2cc[n+](Cc3ccccc3)cc21,3.2 µM,2.9 µM,4.1 µM,< 2 µM,3.1 µM,5.1 µM,–,10.9 µM,6.5 µM,–,2.5 µM,< 2 µM,–,–,–,–,–,–
Fc1ccc(Cn2c3ccccc3c3cc[n+](Cc4ccccc4)cc32)cc1,10.5 µM,3.5 µM,17.8 µM,< 2 µM,4.7 µM,35.4 µM,–,28.9 µM,23.4 µM,–,6.3 µM,6 µM,–,–,–,–,–,–
Clc1cccc(Cn2c3ccccc3c3cc[n+](Cc4ccccc4)cc32)c1,7.9 µM,4.2 µM,20.3 µM,< 2 µM,7 µM,23.3 µM,–,26.9 µM,16.5 µM,–,20.3 µM,3.5 µM,–,–,–,–,–,–
COc1ccc(Cn2c3ccccc3c3cc[n+](Cc4ccccc4)cc32)cc1.[Br-],19.9 µM,4.8 µM,18.7 µM,4.2 µM,9.5 µM,54.3 µM,19.5 mg/kg,19.2 µM,15.9 µM,–,17.8 µM,7.6 µM,–,–,–,–,–,–
C[n+]1ccc2c3ccccc3n(CCCc3ccccc3)c2c1,> 100 µM,4.3 µM,75.6 µM,2.4 µM,41.5 µM,60 µM,–,97.3 µM,90.8 µM,–,40.6 µM,19.9 µM,–,–,–,–,–,–
CC[n+]1ccc2c3ccccc3n(CCCc3ccccc3)c2c1,> 100 µM,2.5 µM,98.7 µM,4.3 µM,45.1 µM,55.5 µM,–,54.2 µM,92.1 µM,–,88 µM,34.2 µM,–,–,–,–,–,–
CCCC[n+]1ccc2c3ccccc3n(CCCc3ccccc3)c2c1,15.8 µM,3.4 µM,38.7 µM,< 2 µM,12.2 µM,41.5 µM,–,62.7 µM,45.5 µM,–,15.4 µM,13.4 µM,–,–,–,–,–,–
CCCCCC[n+]1ccc2c3ccccc3n(CCCc3ccccc3)c2c1,< 2 µM,2.2 µM,3.9 µM,< 2 µM,2.9 µM,2.5 µM,–,2.3 µM,4.3 µM,–,2.3 µM,2.5 µM,–,–,–,–,–,–
CCCCCCCC[n+]1ccc2c3ccccc3n(CCCc3ccccc3)c2c1,5.9 µM,4.3 µM,2.9 µM,< 2 µM,< 2 µM,22.8 µM,–,18.6 µM,4.7 µM,–,7.4 µM,< 2 µM,–,–,–,–,–,–
CCCCCCCCCC[n+]1ccc2c3ccccc3n(CCCc3ccccc3)c2c1,57 µM,6.9 µM,< 2 µM,15.7 µM,< 2 µM,23.2 µM,–,31.3 µM,< 2 µM,–,57 µM,< 2 µM,–,–,–,–,–,–
O=P1(N(CCCl)CCCl)NCCCO1 (stereo unspecified) [CYCLOPHOSPHAMIDE ANHYDROUS],–,–,–,–,–,–,–,–,–,–,–,–,–,–,–,–,85.6%,87.3%
